Results gathered from unrelated publications.
Compare with care: the assays were run in different laboratories. Values after ≈ are worked out from the molar mass of the structure shown.

O=C(Nc1cncc(-c2nc3ccccc3o2)c1)c1cc([N+](=O)[O-])c(N2CCNCC2)cc1Cl gave an EC50 of 750 nM (Leishmania mexicana; parasite growth; J774.A1; intracellular, amastigote).
CC1(C)CC[C@]2(NC(=O)NCCN3CCCC3)CC[C@]3(C)C(=CC[C@@H]4[C@@]5(C)CC[C@@H]6OC(C)(C)OC[C@@]6(C)[C@@H]5CC[C@]43C)[C@@H]2C1 gave an inhibition of 99.1% (Leishmania mexicana; parasite growth, resazurin; 50 µM, amastigote).
O=C(Nc1ccccc1-c1ccc(F)c(F)c1)c1nccnc1C(F)(F)F gave an EC50 of 11 µg/mL (Verticillium; microbial growth).
O=C1NC(=S)N/C1=C\c1c2ccccc2c(-c2ccc(N(c3ccccc3)c3ccccc3)cc2)c2ccccc12 gave an MIC of > 1000 µg/mL (Staphylococcus epidermidis; microbial growth, broth dilution; ATCC12228).
For Cc1ccc(-c2nc3ccccc3s2)cc1NC(=O)c1cc([N+](=O)[O-])c(N2CCCCC2)cc1Cl, the EC50 was > 10000 nM (Leishmania mexicana; parasite growth; J774.A1; intracellular, amastigote).
The inhibition of CC1(C)CC[C@]2(C(=O)O)CC[C@]3(C)C(=CC[C@@H]4[C@@]5(C)CC[C@H](O[C@@H]6OC[C@H](O)[C@H](O)[C@H]6O)[C@@](C)(CO)[C@@H]5CC[C@]43C)[C@@H]2C1 is reported as 96.9% (Leishmania mexicana; parasite growth, resazurin; 50 µM, amastigote).
O=C(O)CN1C(=O)/C(=C/c2ccc(-c3ccc(N(c4ccccc4)c4ccccc4)cc3)cc2)NC1=S has an MBC of 3.9 µg/mL (≈ 7.71 µM) (Staphylococcus epidermidis; microbial killing, broth dilution; ATCC12228).
CC1(C)CC[C@]2(NC(=O)N3CCC[C@H]3CN3CCCC3)CC[C@]3(C)C(=CC[C@@H]4[C@@]5(C)CC[C@@H]6OC(C)(C)OC[C@@]6(C)[C@@H]5CC[C@]43C)[C@@H]2C1 gave an inhibition of 97.6% (Leishmania mexicana; parasite growth, resazurin; 50 µM, amastigote).
Cc1ccc(-c2nc3ccccc3s2)cc1NC(=O)c1cc([N+](=O)[O-])c(NCCN)cc1Cl gave an EC50 of 250 nM (Leishmania mexicana; parasite growth; J774.A1; intracellular, amastigote).
